Results collected from several papers.
Protocols differ between the studies behind these lines.
Target: Calcium/calmodulin-dependent protein kinase type 1D (CAMK1D, Homo sapiens, UniProt Q8IU85)

SMILES	effect on	action	technique	concentration	measurement	result
NS(=O)(=O)c1cc(NC(=O)C2(c3ccccc3Cl)CC2)ccc1Oc1cccc(Cl)c1	cell-free assay	–	competition with immobilised ligand	1 µM	remaining binding	97%
Cn1c2c(Cl)c(Cl)ccc2c2cc[nH]c(=O)c21	thermal stability	–	DSF	10 µM	ΔTm	1 °C
C[S+]([O-])c1ccc(-c2nc(-c3ccncc3)c(-c3ccc(F)cc3)[nH]2)cc1 (stereo not shown)	cell-free assay	–	–	0.5 µM	remaining signal	105%
Cc1sc(C(=O)NC2COC2)cc1-n1cc(NC(=O)Nc2c(F)cccc2Cl)cn1	enzyme activity	inhibitor	–	10 µM	remaining activity	105%
CC(C)(C)c1nc2c(s1)c1nc(N)ncc1c1ccc(NS(=O)(=O)c3c(F)cccc3F)c(F)c12	enzyme activity	inhibitor	radiometric	1 µM	remaining activity	97%
CCCCNc1ncc2c(-c3ccc(F)cc3)nn(C[C@H]3CC[C@H](N)CC3)c2n1	target engagement in cells	inhibitor	chemoproteomics	20 mM	inhibition	5.9%
Cc1ccc(Nc2nccc(N(C)c3ccc4c(C)n(C)nc4c3)n2)cc1S(N)(=O)=O	enzyme activity	inhibitor	–	0.3 µM	inhibition	18%
CNCc1ccccc1-c1csc([C@H](C)Nc2nc(C)nc3cc(OC)c(OC)cc23)c1	cell-free assay	–	competition with immobilised ligand	1 µM	remaining binding	100%
CCN1CCC2(CC1)NC(=O)c1c(c3ccc(Cl)c(Cl)c3n1C)C2C#N (racemic)	thermal stability	–	DSF	10 µM	ΔTm	-0.1 °C
N#CCCc1ccc2c(c1)-c1[nH]c3ccc([N+](=O)[O-])cc3c1CC(=O)N2	cell-free assay	–	–	0.5 µM	remaining signal	91.8%
CCCS(=O)(=O)Nc1ccc(F)c(C(=O)c2c[nH]c3ncc(-c4ccc(Cl)cc4)cc23)c1F	enzyme activity	inhibitor	–	1 µM	inhibition	< 10%
COc1cc2ncnc(Nc3ccc(F)c(Cl)c3)c2cc1OCCCN1CCOCC1	cell-free assay	–	–	0.5 µM	remaining signal	88.6%
CCCOc1ccc(OC)c(F)c1C(=O)c1ccc(C(=O)N[C@@H]2CNC[C@H]2NC(=O)c2ccc3[nH]ncc3c2)cc1	enzyme activity	inhibitor	–	10 µM	remaining activity	63%
CN1CCC2(CC1)NC(=O)c1c(c3ccc(Cl)c(Cl)c3n1C)C2C#N (racemic)	thermal stability	–	DSF	10 µM	ΔTm	-0.4 °C
C[C@H](c1ccnc(Nc2nc3ccc(-c4cc(N(C)C)ncn4)cc3[nH]2)c1)N1CCN(C(=O)CC(F)(F)F)CC1	cell-free assay	–	competition with immobilised ligand	0.1 µM	remaining binding	95%
Cc1ccc(C(=O)Nc2ccc(CN3CCN(C)CC3)c(C(F)(F)F)c2)cc1C#Cc1cnc2cccnn12	enzyme activity	inhibitor	–	23.5 nM	remaining activity	86%
CO[C@@H](C)c1c(Nc2ccc([C@@H](N(C)C(=O)C3CCS(=O)(=O)CC3)C(F)(F)F)cc2)cnc2cc(Cl)nn12	cell-free assay	–	competition with immobilised ligand	1 µM	remaining binding	100%
COc1cc(Cl)c(C(=O)N[C@@H](CN[C@H]2CC[C@@H](N)CC2)Cc2ccc(C#N)cc2)cc1-c1ccc(CN[C@H](C)c2ccc(C)cc2)o1	enzyme activity	inhibitor	–	1 µM	remaining activity	88%
O=C1CCc2cc(Nc3cc(OC4CCOCC4)c([N+](=O)[O-])cc3Cl)ccc2N1	cell-free assay	–	competition with immobilised ligand	1 µM	remaining binding	100%
CC/C(=N\NC(=O)NCc1cccc(O)c1)c1ccc(O)c(C)c1O	enzyme activity	inhibitor	–	0.1 µM	inhibition	-3.5%
O=C(NCc1ncc(C(F)(F)F)cc1Cl)c1ccc2c(c1)C1(CCS(=O)(=O)CC1)[C@@H](C1CC1)N2S(=O)(=O)c1ccc(F)cc1	cell-free assay	–	competition with immobilised ligand	1 µM	remaining binding	99%
CCC1(CC)NC(=O)c2c(c3ccc(Cl)c(Cl)c3n2C)C1C#N (stereo not shown)	thermal stability	–	DSF	10 µM	ΔTm	-0.2 °C
